Reference: ChEMBL document CHEMBL4400523, “Synthesis of novel pyrido[1,2-c]pyrimidine derivatives with rigidized tryptamine moiety as potential SSRI and 5-HT1A receptor ligands” (Eur J Med Chem, 2019)
Activity calls are given as the source filed them. No cut-off for these calls is given here.

Tests used:
[1] = molecular target: Sodium-dependent serotonin transporter (Rattus norvegicus, UniProt P31652); experiment: Displacement of [3H]-citalopram from SERT in rat cortex tissue measured after 60 mins by microbeta scintillation counting analysis
Procedure, shortened: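 Rat cortex tissue suspension with 1.0 nM [3H]-citalopram in 50 mM Tris pH 7.7, 150 mM NaCl, 5 mM KCl. Incubated 60 min at 24 °C, in duplicate. GF/B filtration, scintillation counting. One-site fit, Ki via Cheng–Prusoff with in-house Kd.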

[2] = molecular target: T1, 5-hydroxytryptamine receptor 1A (Homo sapiens, UniProt P08908); experiment: Displacement of [3H]-8-OH-DPAT from recombinant human 5HT1A receptor expressed in CHO cell membranes measured after 60 mins by microbeta scintillation counting analysis
T1 sequence (P08908 whole entry): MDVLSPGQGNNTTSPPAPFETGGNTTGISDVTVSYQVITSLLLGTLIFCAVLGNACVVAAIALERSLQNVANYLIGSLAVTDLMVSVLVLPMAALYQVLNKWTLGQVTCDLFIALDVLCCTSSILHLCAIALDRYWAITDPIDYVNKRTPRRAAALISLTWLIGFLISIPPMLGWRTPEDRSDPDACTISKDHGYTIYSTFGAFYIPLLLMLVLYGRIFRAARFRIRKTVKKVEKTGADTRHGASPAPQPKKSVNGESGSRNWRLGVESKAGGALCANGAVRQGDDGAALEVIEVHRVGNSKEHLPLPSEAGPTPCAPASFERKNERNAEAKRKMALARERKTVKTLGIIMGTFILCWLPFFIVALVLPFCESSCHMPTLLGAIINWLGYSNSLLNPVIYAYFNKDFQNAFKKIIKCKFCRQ

[3] = system: Mus musculus; experiment: Inhibition of 8-OH-DPAT-induced hypothermia in CD-1 mouse assessed change in body temperature at 20 mg/kg, ip measured after 60 mins by thermometric method (reference value: -2.4 +/- 0.3 deg C); type: functional, organism-based
[4] = system: Mus musculus; experiment: Induction of hypothermia in CD-1 mouse assessed as change in body temperature at 5 mg/kg, ip measured after 60 mins by thermometric method; type: functional, organism-based
Procedure, shortened: (§1)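 Male CD-1 mice (23–40 g), 6–8 per dose, given compound ip in 10% aqueous DMSO (10 mL/kg). Rectal temperature was read by thermometer 30, 60, 90 and 120 min after dosing. Results are expressed as change from basal temperature at experiment start. Analysis by Dunnett's test.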

[5] = system: Mus musculus; experiment: Induction of hypothermia in CD-1 mouse assessed as change in body temperature at 20 mg/kg, ip measured after 30 mins by thermometric method; type: functional, organism-based; procedure, shortened: as §1
[6] = system: Mus musculus; experiment: Induction of hypothermia in CD-1 mouse assessed as change in body temperature at 20 mg/kg, ip measured after 60 mins by thermometric method; type: functional, organism-based; procedure, shortened: as §1
[7] = system: Mus musculus; experiment: Induction of hypothermia in CD-1 mouse assessed as change in body temperature at 5 mg/kg, ip measured after 120 mins by thermometric method; type: functional, organism-based; procedure, shortened: as §1
[8] = molecular target: D(2) dopamine receptor (Homo sapiens, UniProt P14416); experiment: Displacement of [3H]-raclopride from recombinant human D2 receptor expressed in HEK293 cells measured after 1 hr by microbeta scintillation counting analysis; type: cell-based
[9] = molecular target: 5-hydroxytryptamine receptor 7 (Homo sapiens, UniProt P34969); experiment: Displacement of [3H]-5-CT from recombinant human 5HT7 receptor expressed in HEK293 cells measured after 1 hr by microbeta scintillation counting analysis; type: cell-based
[10] = system: Mus musculus; experiment: Inhibition of 8-OH-DPAT-induced hypothermia in CD-1 mouse assessed change in body temperature at 20 mg/kg, ip measured after 45 mins by thermometric method (reference value: -2.6 +/- 0.2 deg C); type: functional, organism-based
[11] = Half life in human liver microsomes at 1 uM by LC-MS analysis; type: ADME, Microsome
Procedure, shortened: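 Compound at 1 μM incubated at 37 °C with 1 mg/mL pooled human liver microsomes and 100 μM NADPH in 0.1 M potassium phosphate pH 7.4, after 5-min preincubation. Samples taken at 0, 5, 10, 15, 30 min and quenched in ice-cold acetonitrile with buspirone internal standard. No-NADPH controls were run. Parent measured by LC-ESI(+)-MS of [M+H+]; half-life reported.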

[12] = system: Mus musculus; experiment: Induction of hypothermia in CD-1 mouse assessed as change in body temperature at 5 mg/kg, ip measured after 90 mins by thermometric method; type: functional, organism-based; procedure, shortened: as §1
[13] = system: Mus musculus; experiment: Induction of hypothermia in CD-1 mouse assessed as change in body temperature at 20 mg/kg, ip measured after 120 mins by thermometric method; type: functional, organism-based; procedure, shortened: as §1
[14] = system: Mus musculus; experiment: Induction of hypothermia in CD-1 mouse assessed as change in body temperature at 20 mg/kg, ip measured after 90 mins by thermometric method; type: functional, organism-based; procedure, shortened: as §1
[15] = system: Mus musculus; experiment: Inhibition of 8-OH-DPAT-induced hypothermia in CD-1 mouse assessed change in body temperature at 20 mg/kg, ip measured after 30 mins by thermometric method (reference value: -2.4 +/- 0.2 deg C); type: functional, organism-based
[16] = molecular target: 5-hydroxytryptamine receptor 2A (Homo sapiens, UniProt P28223); experiment: Displacement of [3H]-ketanserin from recombinant human 5HT2A receptor expressed in HEK293 cells measured after 1.5 hrs by microbeta scintillation counting analysis; type: cell-based
[17] = system: Mus musculus; experiment: Inhibition of 8-OH-DPAT-induced hypothermia in CD-1 mouse assessed change in body temperature at 20 mg/kg, ip measured after 15 mins by thermometric method (reference value: -1.9 +/- 0.2 deg C); type: functional, organism-based
[18] = system: Mus musculus; experiment: Induction of hypothermia in CD-1 mouse assessed as change in body temperature at 5 mg/kg, ip measured after 30 mins by thermometric method; type: functional, organism-based; procedure, shortened: as §1
[19] = molecular target: 5-hydroxytryptamine receptor 6 (Homo sapiens, UniProt P50406); experiment: Displacement of [3H]-LSD from recombinant human 5HT6 receptor expressed in HEK293 cells measured after 1 hr by microbeta scintillation counting analysis; type: cell-based
[20] = system: Mus musculus; experiment: Induction of hypothermia in CD-1 mouse assessed as change in body temperature at 20 mg/kg, ip measured after 60 mins in presence of WAY100635 by thermometric method; type: functional, organism-based
[21] = system: Mus musculus; experiment: Induction of hypothermia in CD-1 mouse assessed as change in body temperature at 20 mg/kg, ip measured after 30 mins in presence of WAY100635 by thermometric method; type: functional, organism-based
[22] = system: Mus musculus; experiment: Antidepressant-like activity in CD-1 mouse assessed as decrease in immobility time at 20 mg/kg, ip measured after 30 mins by forced swim test; type: functional, organism-based
Procedure, shortened: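 Male CD-1 mice (23–40 g), 6–8 per dose, given test agent ip in 10% aqueous DMSO (10 mL/kg) 30 min before test. Mice were placed singly in glass cylinders (25 cm high, 10 cm diameter) holding 20 cm water at 23 °C for 6 min. Immobility (passive floating) was timed over the last 4 min after a 2-min adaptation. Analysis by Dunnett's test.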

5-hydroxytryptamine receptor 6, sequence (P50406 whole entry): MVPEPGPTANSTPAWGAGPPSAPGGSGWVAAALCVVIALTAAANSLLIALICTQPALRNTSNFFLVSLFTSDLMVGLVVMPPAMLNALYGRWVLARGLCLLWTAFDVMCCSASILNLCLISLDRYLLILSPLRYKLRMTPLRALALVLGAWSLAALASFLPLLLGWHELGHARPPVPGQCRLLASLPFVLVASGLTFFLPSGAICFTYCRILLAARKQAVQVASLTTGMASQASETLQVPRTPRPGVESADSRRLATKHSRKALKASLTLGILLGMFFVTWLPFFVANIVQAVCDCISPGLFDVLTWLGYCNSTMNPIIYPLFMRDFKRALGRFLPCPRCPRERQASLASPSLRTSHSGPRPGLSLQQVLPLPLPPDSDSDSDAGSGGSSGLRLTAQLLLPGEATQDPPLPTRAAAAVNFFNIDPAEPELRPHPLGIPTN
D(2) dopamine receptor, sequence (P14416 whole entry): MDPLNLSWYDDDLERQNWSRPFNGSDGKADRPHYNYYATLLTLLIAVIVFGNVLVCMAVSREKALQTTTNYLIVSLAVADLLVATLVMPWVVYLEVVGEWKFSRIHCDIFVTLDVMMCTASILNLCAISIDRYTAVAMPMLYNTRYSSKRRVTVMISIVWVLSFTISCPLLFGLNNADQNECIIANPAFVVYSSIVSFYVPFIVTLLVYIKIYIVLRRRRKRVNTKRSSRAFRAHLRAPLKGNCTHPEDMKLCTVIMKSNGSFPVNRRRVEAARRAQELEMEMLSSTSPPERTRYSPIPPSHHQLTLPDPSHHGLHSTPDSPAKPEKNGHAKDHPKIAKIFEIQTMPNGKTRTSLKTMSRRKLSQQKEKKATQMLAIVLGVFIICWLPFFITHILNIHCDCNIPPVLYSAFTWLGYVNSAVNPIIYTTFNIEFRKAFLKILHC
5-hydroxytryptamine receptor 7, sequence (P34969 whole entry): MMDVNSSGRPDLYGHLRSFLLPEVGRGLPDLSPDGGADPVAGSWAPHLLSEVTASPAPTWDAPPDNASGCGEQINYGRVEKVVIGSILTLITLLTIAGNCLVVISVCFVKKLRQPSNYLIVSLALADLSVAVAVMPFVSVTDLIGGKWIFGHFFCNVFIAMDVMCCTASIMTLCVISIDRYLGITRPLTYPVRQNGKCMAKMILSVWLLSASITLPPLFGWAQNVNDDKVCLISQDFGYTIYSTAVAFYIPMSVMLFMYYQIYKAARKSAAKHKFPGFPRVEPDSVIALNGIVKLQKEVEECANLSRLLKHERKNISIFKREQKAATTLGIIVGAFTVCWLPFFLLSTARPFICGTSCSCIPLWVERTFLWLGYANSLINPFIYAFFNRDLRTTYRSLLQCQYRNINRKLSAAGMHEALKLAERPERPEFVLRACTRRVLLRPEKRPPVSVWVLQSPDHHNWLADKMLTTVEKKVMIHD
Sodium-dependent serotonin transporter, sequence (P31652 whole entry): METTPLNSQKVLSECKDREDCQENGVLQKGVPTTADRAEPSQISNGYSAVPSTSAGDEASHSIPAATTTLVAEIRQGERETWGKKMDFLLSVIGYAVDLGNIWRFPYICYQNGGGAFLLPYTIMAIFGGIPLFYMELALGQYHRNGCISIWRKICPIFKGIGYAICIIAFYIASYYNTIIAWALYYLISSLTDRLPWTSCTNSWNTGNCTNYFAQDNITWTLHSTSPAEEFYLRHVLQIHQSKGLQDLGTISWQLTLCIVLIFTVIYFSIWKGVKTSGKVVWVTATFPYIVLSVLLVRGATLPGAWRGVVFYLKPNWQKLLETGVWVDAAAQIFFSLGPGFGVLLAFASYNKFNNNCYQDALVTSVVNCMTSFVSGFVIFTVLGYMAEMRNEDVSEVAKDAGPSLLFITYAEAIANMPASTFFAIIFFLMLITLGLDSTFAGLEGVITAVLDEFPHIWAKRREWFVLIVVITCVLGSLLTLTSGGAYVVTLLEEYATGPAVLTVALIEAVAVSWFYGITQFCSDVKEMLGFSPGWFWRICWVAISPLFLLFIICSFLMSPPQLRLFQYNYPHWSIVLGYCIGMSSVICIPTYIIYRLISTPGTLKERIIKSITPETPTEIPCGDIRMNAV
5-hydroxytryptamine receptor 2A, sequence (P28223 whole entry): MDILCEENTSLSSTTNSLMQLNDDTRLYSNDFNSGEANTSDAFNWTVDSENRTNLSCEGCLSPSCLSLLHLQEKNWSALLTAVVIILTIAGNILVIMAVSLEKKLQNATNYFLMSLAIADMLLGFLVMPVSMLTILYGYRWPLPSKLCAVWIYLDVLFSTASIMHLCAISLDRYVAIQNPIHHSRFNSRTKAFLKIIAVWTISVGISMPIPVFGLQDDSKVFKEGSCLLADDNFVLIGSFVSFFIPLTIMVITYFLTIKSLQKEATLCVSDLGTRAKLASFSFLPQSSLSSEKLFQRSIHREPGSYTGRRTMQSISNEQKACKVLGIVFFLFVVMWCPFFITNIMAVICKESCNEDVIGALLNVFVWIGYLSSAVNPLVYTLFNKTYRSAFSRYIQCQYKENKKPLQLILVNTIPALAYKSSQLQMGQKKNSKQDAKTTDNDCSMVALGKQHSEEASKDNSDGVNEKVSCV

O=c1c(-c2ccccc2F)c2ccccn2c(=O)n1CCCCN1CCCC(c2c[nH]c3ccc(F)cc23)C1 (stereo not given)
Ki [1]: 115 nM
Ki [2]: 218 nM

COc1ccc2[nH]cc(C3CCCN(CCCCn4c(=O)c(-c5ccccc5)c5ccccn5c4=O)C3)c2c1 (stereo not given)
Ki [1]: 248 nM
Ki [2]: 261 nM

COc1ccccc1-c1c(=O)n(CCCCN2CCCC(c3c[nH]c4ccccc34)C2)c(=O)n2ccccc12 (stereo not given)
Ki [1]: 411 nM
Ki [2]: 132 nM

O=c1c(-c2ccccc2Cl)c2ccccn2c(=O)n1CCCCN1CCCC(c2c[nH]c3ccc(F)cc23)C1 (stereo not given)
Ki [1]: 255 nM
Ki [2]: 378 nM

O=c1c(-c2ccccc2Cl)c2ccccn2c(=O)n1CCCCN1CCCC(c2c[nH]c3ccccc23)C1 (stereo not given)
Ki [1]: 103 nM
Ki [2]: 50 nM

Cc1ccccc1-c1c(=O)n(CCCCN2CCCC(c3c[nH]c4ccc(F)cc34)C2)c(=O)n2ccccc12 (stereo not given)
Ki [1]: 338 nM
Ki [2]: 376 nM

Cc1ccccc1-c1c(=O)n(CCCCN2CCCC(c3c[nH]c4ccccc34)C2)c(=O)n2ccccc12 (stereo not given)
Ki [1]: 76 nM
Ki [2]: 102 nM

O=c1c(-c2ccc(F)cc2)c2ccccn2c(=O)n1CCCCN1CCCC(c2c[nH]c3ccccc23)C1 (stereo not given)
deltaT [3]: -1.3 °C
deltaT [4]: 0.4 °C
deltaT [5]: -0.2 °C
deltaT [6]: 0.5 °C
deltaT [7]: 0.2 °C
Ki [1]: 46 nM
Ki [8]: 963 nM
Ki [9]: 1440 nM
Ki [2]: 46 nM
deltaT [10]: -1.3 °C
half-life at 1 µM [11]: 5.53 min
deltaT [12]: 0.3 °C
deltaT [13]: 0.1 °C
deltaT [14]: 0.2 °C
deltaT [15]: -1.2 °C
Ki [16]: 435 nM
deltaT [17]: -1.2 °C
deltaT [18]: 0.4 °C
Ki [19]: 697 nM

Cc1ccc(-c2c(=O)n(CCCCN3CCCC(c4c[nH]c5ccccc45)C3)c(=O)n3ccccc23)cc1 (stereo not given)
Ki [1]: 207 nM
Ki [2]: 63 nM

COc1ccc(-c2c(=O)n(CCCCN3CCCC(c4c[nH]c5ccc(F)cc45)C3)c(=O)n3ccccc23)cc1 (stereo not given)
Ki [1]: 27 nM
Ki [2]: 140 nM

O=c1c(-c2ccc(Cl)cc2)c2ccccn2c(=O)n1CCCCN1CCCC(c2c[nH]c3ccccc23)C1 (stereo not given)
Ki [1]: 82 nM
Ki [2]: 294 nM

COc1ccc2[nH]cc(C3CCCN(CCCCn4c(=O)c(-c5ccccc5Cl)c5ccccn5c4=O)C3)c2c1 (stereo not given)
Ki [1]: 459 nM
Ki [2]: 176 nM

COc1ccc2[nH]cc(C3CCCN(CCCCn4c(=O)c(-c5ccccc5F)c5ccccn5c4=O)C3)c2c1 (stereo not given)
Ki [1]: 1670 nM
Ki [2]: 130 nM

O=c1c(-c2ccc(Cl)cc2)c2ccccn2c(=O)n1CCCCN1CCCC(c2c[nH]c3ccc(F)cc23)C1 (stereo not given)
Ki [1]: 86 nM
Ki [2]: 155 nM

COc1ccccc1-c1c(=O)n(CCCCN2CCCC(c3c[nH]c4ccc(F)cc34)C2)c(=O)n2ccccc12 (stereo not given)
Ki [1]: 118 nM
Ki [2]: 80 nM

Cc1ccc(-c2c(=O)n(CCCCN3CCCC(c4c[nH]c5ccc(F)cc45)C3)c(=O)n3ccccc23)cc1 (stereo not given)
Ki [1]: 135 nM
Ki [2]: 136 nM

O=c1c(-c2ccccc2)c2ccccn2c(=O)n1CCCCN1CCCC(c2c[nH]c3ccc(F)cc23)C1 (stereo not given)
Ki [1]: 8 nM
Ki [2]: 209 nM

O=c1c(-c2ccccc2F)c2ccccn2c(=O)n1CCCCN1CCCC(c2c[nH]c3ccccc23)C1 (stereo not given)
Ki [1]: 240 nM
Ki [2]: 53 nM

COc1ccc2[nH]cc(C3CCCN(CCCCn4c(=O)c(-c5ccccc5C)c5ccccn5c4=O)C3)c2c1 (stereo not given)
Ki [1]: 87 nM
Ki [2]: 476 nM

COc1ccc2[nH]cc(C3CCCN(CCCCn4c(=O)c(-c5ccc(C)cc5)c5ccccn5c4=O)C3)c2c1 (stereo not given)
Ki [1]: 173 nM
Ki [2]: 333 nM

COc1ccc(-c2c(=O)n(CCCCN3CCCC(c4c[nH]c5ccccc45)C3)c(=O)n3ccccc23)cc1 (stereo not given)
deltaT [4]: 0.4 °C
deltaT [5]: -1.6 °C
deltaT [6]: 0.3 °C
deltaT [7]: 0.5 °C
Ki [1]: 41 nM
Ki [8]: 1130 nM
Ki [9]: 1920 nM
deltaT [20]: -0.7 °C
Ki [2]: 42 nM
half-life at 1 µM [11]: 7.4 min
deltaT [12]: 0.4 °C
deltaT [13]: 0.3 °C
deltaT [14]: 0 °C
Ki [16]: 21 nM
deltaT [18]: 0.3 °C
deltaT [21]: -1.4 °C
Ki [19]: 1710 nM

COc1ccc2[nH]cc(C3CCCN(CCCCn4c(=O)c(-c5ccc(F)cc5)c5ccccn5c4=O)C3)c2c1 (stereo not given)
Ki [1]: 192 nM
Ki [2]: 281 nM

COc1ccc2[nH]cc(C3CCCN(CCCCn4c(=O)c(-c5ccccc5OC)c5ccccn5c4=O)C3)c2c1 (stereo not given)
Ki [1]: 386 nM
Ki [2]: 69 nM

O=c1c(-c2ccccc2)c2ccccn2c(=O)n1CCCCN1CCCC(c2c[nH]c3ccccc23)C1 (stereo not given)
deltaT [4]: -0.4 °C
deltaT [5]: -0.9 °C
deltaT [6]: -0.3 °C
deltaT [7]: -0.8 °C
Ki [1]: 68 nM
Ki [8]: 17700 nM
Ki [9]: 1110 nM
deltaT [20]: 0.1 °C
Ki [2]: 22 nM
Activity [22]: inactive
half-life at 1 µM [11]: 6.12 min
deltaT [12]: -0.5 °C
deltaT [13]: 0.2 °C
deltaT [14]: 0.1 °C
Ki [16]: 433 nM
deltaT [18]: -0.1 °C
deltaT [21]: 0 °C
Ki [19]: 435 nM

COc1ccc2[nH]cc(C3CCCN(CCCCn4c(=O)c(-c5ccc(Cl)cc5)c5ccccn5c4=O)C3)c2c1 (stereo not given)
Ki [1]: 490 nM
Ki [2]: 257 nM

O=c1c(-c2ccc(F)cc2)c2ccccn2c(=O)n1CCCCN1CCCC(c2c[nH]c3ccc(F)cc23)C1 (stereo not given)
Ki [1]: 30 nM
Ki [2]: 147 nM
